Laboratory results taken from ChEMBL document CHEMBL4312018, “Novel benzimidazole phosphonates as potential inhibitors of protein prenylation” (Bioorg Med Chem Lett, 2019).
Calls of active or inactive are those of the source. The calls are words filed in the database; no cut-off is given here.

Assays:
[1] = molecular target: T1, Geranylgeranyl transferase type-2 (Rattus norvegicus, UniProt Q08602+Q08603); test: Inhibition of recombinant rat RabGGTase expressed in Escherichia coli using Rab7 as substrate and [3H]geranylgeranyl pyrophosphate after 20 mins by liquid scintillation analysis
T1 sequence (Q08603 whole entry): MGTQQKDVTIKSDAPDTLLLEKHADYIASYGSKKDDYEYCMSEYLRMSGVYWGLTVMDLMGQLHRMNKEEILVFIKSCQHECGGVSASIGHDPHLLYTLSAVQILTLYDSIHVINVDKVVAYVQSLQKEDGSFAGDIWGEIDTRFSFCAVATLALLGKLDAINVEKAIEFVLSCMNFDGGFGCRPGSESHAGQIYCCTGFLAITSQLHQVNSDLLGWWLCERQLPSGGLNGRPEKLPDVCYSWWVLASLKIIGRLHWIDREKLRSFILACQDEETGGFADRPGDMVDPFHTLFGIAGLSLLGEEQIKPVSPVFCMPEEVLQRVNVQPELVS
T1 sequence (Q08602 whole entry): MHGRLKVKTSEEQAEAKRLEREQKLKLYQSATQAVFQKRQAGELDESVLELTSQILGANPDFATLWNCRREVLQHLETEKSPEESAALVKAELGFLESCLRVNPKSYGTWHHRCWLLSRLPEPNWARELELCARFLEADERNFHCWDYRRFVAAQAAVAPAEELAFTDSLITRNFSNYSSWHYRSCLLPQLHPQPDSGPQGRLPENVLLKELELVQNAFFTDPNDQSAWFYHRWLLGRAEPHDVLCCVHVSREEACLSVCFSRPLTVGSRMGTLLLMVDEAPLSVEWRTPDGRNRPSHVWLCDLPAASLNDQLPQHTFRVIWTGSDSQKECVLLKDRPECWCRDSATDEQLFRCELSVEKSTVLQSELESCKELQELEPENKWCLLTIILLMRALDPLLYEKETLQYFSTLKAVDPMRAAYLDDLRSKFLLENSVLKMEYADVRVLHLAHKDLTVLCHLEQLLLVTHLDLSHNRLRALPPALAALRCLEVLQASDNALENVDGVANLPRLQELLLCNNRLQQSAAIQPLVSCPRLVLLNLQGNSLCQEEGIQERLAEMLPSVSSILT

[2] = molecular target: geranylgeranyltransferase type-I (Rattus norvegicus, UniProt P53610+Q04631); test: Inhibition of recombinant rat GGtase-1 expressed in Escherichia coli using dansyl-GCVLL as substrate after 1.5 hrs by spectrofluorimetric analysis
[3] = molecular target: T2, geranylgeranyltransferase type-I (Rattus norvegicus) (UniProt P53610+Q04631); test: Activation of recombinant rat GGtase-1 expressed in Escherichia coli assessed as enzyme activity at 1000 uM using dansyl-GCVLL as substrate after 1.5 hrs by spectrofluorimetric analysis relative to control
[4] = molecular target: Protein farnesyltransferase (Rattus norvegicus, UniProt Q02293+Q04631); test: Inhibition of recombinant rat FTase expressed in Escherichia coli using dansyl-GCVLS as substrate after 1.5 hrs by spectrofluorimetric analysis
[5] = molecular target: T3, Farnesyl pyrophosphate synthase (Homo sapiens, UniProt P14324); test: Inhibition of FDPS (unknown origin) using [14C] IPP and GPP as substrate preincubated for 10 mins followed by substrate addition and measured after 30 min by liquid scintillation counting method
T3 sequence (P14324 whole entry): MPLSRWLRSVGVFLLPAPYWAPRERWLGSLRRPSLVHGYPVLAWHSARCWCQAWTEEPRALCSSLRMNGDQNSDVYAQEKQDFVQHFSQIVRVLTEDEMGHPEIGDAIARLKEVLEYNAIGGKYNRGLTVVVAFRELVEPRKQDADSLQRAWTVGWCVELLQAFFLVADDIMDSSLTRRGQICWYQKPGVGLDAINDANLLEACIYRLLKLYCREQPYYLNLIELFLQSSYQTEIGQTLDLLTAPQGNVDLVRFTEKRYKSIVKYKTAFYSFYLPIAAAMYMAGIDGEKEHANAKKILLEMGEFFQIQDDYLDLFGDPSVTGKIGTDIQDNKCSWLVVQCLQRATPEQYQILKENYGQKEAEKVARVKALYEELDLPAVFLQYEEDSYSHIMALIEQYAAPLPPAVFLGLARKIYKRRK

[6] = molecular target: T4, Geranylgeranyl pyrophosphate synthase (Homo sapiens, UniProt O95749); test: Inhibition of GGDPS (unknown origin) using [14C] IPP and FPP as substrate preincubated for 10 mins followed by substrate addition and measured after 30 min by liquid scintillation counting method
T4 sequence (O95749 whole entry): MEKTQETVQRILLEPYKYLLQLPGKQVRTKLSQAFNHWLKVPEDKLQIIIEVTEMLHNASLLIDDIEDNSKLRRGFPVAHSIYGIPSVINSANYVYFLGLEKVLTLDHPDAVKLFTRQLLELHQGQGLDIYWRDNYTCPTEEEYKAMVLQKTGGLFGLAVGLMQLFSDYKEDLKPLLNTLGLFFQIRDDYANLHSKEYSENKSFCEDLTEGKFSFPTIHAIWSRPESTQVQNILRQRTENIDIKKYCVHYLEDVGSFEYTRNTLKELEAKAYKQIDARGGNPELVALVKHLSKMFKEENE

Homo sapiens = organism: Homo sapiens; test: Selectivity ratio of IC50 for GGDPS (unknown origin) to IC50 for FDPS (unknown origin)
[7] = molecular target: T5, Farnesyl pyrophosphate synthase (Homo sapiens) (UniProt P14324); test: Inhibition of FDPS in human RPMI8226 cells assessed as unmodified Rap1a level at =< 1 mM after 48 hrs by immunoblot analysis; type: cell-based
T5 sequence (whole entry): T3 sequence (P14324 whole entry)
Outline: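 RPMI-8226 cells were exposed for 48 h. The lowest effective concentration counts only when two read-outs agree. Unmodified Rap1a must be visible on immunoblot of whole-cell lysate, using an antibody that detects only unmodified protein.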

[8] = molecular target: T5, Farnesyl pyrophosphate synthase (Homo sapiens); test: Inhibition of FDPS in human RPMI8226 cells assessed as increase in intracellular lambda chain level at =< 1mM after 48 hrs by ELISA; type: cell-based
Outline: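 RPMI-8226 cells were exposed for 48 h, and intracellular lambda light chain was measured by ELISA as percent of untreated control. The lowest effective concentration also requires unmodified Rap1a to be visible on whole-cell-lysate immunoblot with an unmodified-specific antibody. The ELISA rise must be statistically significant.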

[9] = molecular target: T6, Geranylgeranyl transferase type-2 (Homo sapiens) (UniProt P53611+Q92696); test: Inhibition of GGtase-2 in human RPMI8226 cells assessed as increase in intracellular lambda chain at =< 1 mM level after 48 hrs by ELISA; type: cell-based
Outline: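 RPMI-8226 cells were incubated 48 h with the compound or medium alone. Intracellular lambda light chain was quantified by ELISA and expressed as percent of untreated control (mean ± SD, n=3). Significance versus control was judged by t-test, p<0.05.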

[10] = molecular target: T6, Geranylgeranyl transferase type-2 (Homo sapiens); test: Inhibition of GGtase-2 in human RPMI8226 cells assessed as decrease in Rab6 level at =< 1 mM after 48 hrs by immunoblot analysis relative to control; type: cell-based
Outline: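 After 48 h treatment, RPMI-8226 cells were extracted with Triton X-114 to give a detergent (membrane) fraction, which was immunoblotted for Rab6. Rab6 band density was normalized to calnexin and expressed relative to untreated cells. Blots are representative of three independent studies.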

[11] = molecular target: Protein farnesyltransferase (Homo sapiens) (UniProt P49354+P49356); test: Inhibition of FTase in human RPMI8226 cells assessed as disruption of H-ras farnesylation after 48 hrs by immunoblot analysis; type: cell-based
[12] = molecular target: Geranylgeranyl transferase type I (Homo sapiens) (UniProt P49354+P53609); test: Inhibition of GGtase-1 in human RPMI8226 cells assessed as disruption of Rap1a geranylgeranylation after 48 hrs immunoblot analysis; type: cell-based
[13] = molecular target: T2, geranylgeranyltransferase type-I (Rattus norvegicus); test: Activation of recombinant rat GGtase-1 expressed in Escherichia coli using dansyl-GCVLL as substrate after 1.5 hrs by spectrofluorimetric analysis

IC50 [1]: 534 µM
IC50 [2]: > 1000 µM
Activity [3]: 560%
IC50 [4]: > 1000 µM
IC50 [5]: 0.69 µM
IC50 [6]: 41 µM
Ratio IC50 (Homo sapiens): 59
inhibition [7]: inactive
inhibition [8]: inactive
inhibition [9]: inactive
inhibition [10]: inactive
inhibition [11]: inactive
inhibition [12]: inactive
Activity [13]: Dose-dependent effect
SMILES: Cc1cc2ncn(CC(P(=O)(O)O)P(=O)(O)O)c2cc1C
